≈ marks a conversion by molar mass, not a printed value. Calls of active or inactive are those of the source. The calls are words filed in the database; no cut-off is given here. Where only a bound is given, the exact number is not on record here.

The record followed here is ChEMBL document CHEMBL2417516, “Metallo-β-lactamase inhibitory activity of 3-alkyloxy and 3-amino phthalic acid derivatives and their combination effect with carbapenem” (Bioorg Med Chem, 2013).

The target of one assay is Metallo beta-lactamase (Pseudomonas aeruginosa, UniProt Q6TUJ4). Briefly: Inhibition of carbapenems-resistant Pseudomonas aeruginosa MSC15369 metallo-beta-lactamase IMP1 expressed in Escherichia coli DH5[alpha] using nitrocefin as substrate after 20 mins by spectrophotometry. In outline: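 IMP-1 was expressed in E. coli DH5 with 0.5 mM IPTG induction for 3 h at room temperature, and the soluble enzyme was purified from cell extracts on Ni-NTA. Inhibitors were incubated with 1.0 nM IMP-1 for 20 min at room temperature, and IC50 values were determined.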

Assay [1] concerns Pseudomonas aeruginosa. As to the kind of experiment: Antibacterial activity against mexAB-deleted Pseudomonas aeruginosa KG5002/pMS363 at 50 ug/ml by microbroth dilution method in presence of biapenem. The assay is classed as functional, organism-based. (In broth dilution the organism is exposed to a series of concentrations in liquid medium.)
Assay [2] deals with Pseudomonas aeruginosa. As to the kind of experiment: Antibacterial activity against Pseudomonas aeruginosa PAO1 pMS363 at 50 ug/ml by microbroth dilution method in presence of biapenem. The assay is classed as functional, organism-based.
Assay [3] relates to Pseudomonas aeruginosa. As to the kind of experiment: Antibacterial activity against Pseudomonas aeruginosa clinical isolates producing IMP-1 by microbroth dilution method in presence of ceftazidime. The assay is classed as functional, organism-based. In outline: (§1)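 Minimum inhibitory concentrations were determined by broth microdilution following CLSI guidance, with Mueller–Hinton II broth as the test medium.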

The subject of assay [4] is Pseudomonas aeruginosa. As to the kind of experiment: Antibacterial activity against Pseudomonas aeruginosa clinical isolates producing IMP-1 by microbroth dilution method in presence of meropenem. The assay is classed as functional, organism-based. The procedure, abridged:
as §1

Assay [5] deals with Pseudomonas aeruginosa. As to the kind of experiment: Antibacterial activity against Pseudomonas aeruginosa clinical isolates producing IMP-1 by microbroth dilution method in presence of biapenem. The assay is classed as functional, organism-based. In outline: as §1
Assay [6] concerns Pseudomonas aeruginosa. Briefly: Antibacterial activity against mexAB-deleted Pseudomonas aeruginosa KG5002/pMS363 by microbroth dilution method. The assay is classed as functional. The procedure, abridged: (§2)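 MIC determined by broth microdilution following CLSI guidance, with Mueller–Hinton II broth as the test medium.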
Assay [7] relates to Pseudomonas aeruginosa. As to the kind of experiment: Antibacterial activity against Pseudomonas aeruginosa PAO1 pMS363 by microbroth dilution method. It counts as functional. The procedure, abridged: as §2

Chain of Metallo beta-lactamase (Q6TUJ4 whole entry): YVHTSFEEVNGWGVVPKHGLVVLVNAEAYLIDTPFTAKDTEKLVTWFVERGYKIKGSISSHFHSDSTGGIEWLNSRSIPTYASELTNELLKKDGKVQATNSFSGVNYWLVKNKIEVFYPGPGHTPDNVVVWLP

The term IC50 denotes the concentration at which inhibition is half-maximal. Higher therefore signals weaker potency in that assay. Take `COc1cccc(C(=O)O)c1C(=O)O`: half-maximal inhibition on Metallo beta-lactamase (IC50) was put at 142 µM.

On to `O=C(O)c1cccc(N2CCC(O)CC2)c1C(=O)O`, for which the outcome with Pseudomonas aeruginosa [1] and with Pseudomonas aeruginosa [2] was Active. Moreover, the Activity result in the assay with Pseudomonas aeruginosa [3], in the assay with Pseudomonas aeruginosa [4] and with Pseudomonas aeruginosa [5] was “Dose-dependent effect” in each case. The same compound yielded an IC50 at Metallo beta-lactamase of 2.7 µM.

Regarding `O=C(O)c1cccc(OCCCC2CCCCC2)c1C(=O)O`, the result with Pseudomonas aeruginosa [2] was inactive. In addition, it took 2 µM to reach half-maximal inhibition at Metallo beta-lactamase (IC50).

In the case of `O=C(O)c1cccc(OCCO)c1C(=O)O`, the result with Pseudomonas aeruginosa [1] and in the assay on Pseudomonas aeruginosa [2] was Active. The IC50 against Metallo beta-lactamase is 47.8 µM.

With `O=C(O)c1cccc(N2CCC(O)(c3ccccc3)CC2)c1C(=O)O`, the outcome in the assay on Pseudomonas aeruginosa [1] and in the assay with Pseudomonas aeruginosa [2] was Active. This compound also displayed an IC50 at Metallo beta-lactamase of 2.3 µM.

`O=C(O)c1cccc(N2CCC(CO)CC2)c1C(=O)O`: the outcome with Pseudomonas aeruginosa [1] and in the assay with Pseudomonas aeruginosa [2] was Active. The compound also registered an IC50 at Metallo beta-lactamase of 2.6 µM.

In the case of `O=C(O)c1cccc(N2CCC(CCO)CC2)c1C(=O)O`, the result in the assay with Pseudomonas aeruginosa [1] and with Pseudomonas aeruginosa [2] was Active. On Metallo beta-lactamase, 25.6 µM corresponded to half-maximal inhibition (IC50).

On to `CN(C)c1cccc(C(=O)O)c1C(=O)O`, for which the outcome in the assay on Pseudomonas aeruginosa [1] and with Pseudomonas aeruginosa [2] was Active. The compound further returned an IC50 against Metallo beta-lactamase of 94.5 µM.

On Metallo beta-lactamase, `O=C(O)c1cccc(O)c1C(=O)O` gave an IC50 above 300 µM.

For the compound `O=C(O)c1cccc(OCCCO)c1C(=O)O`, the outcome in the assay on Pseudomonas aeruginosa [1] and with Pseudomonas aeruginosa [2] was Active. Moreover, the IC50 at Metallo beta-lactamase was 21.4 µM.

`CCCCOc1cccc(C(=O)O)c1C(=O)O`: the IC50 against Metallo beta-lactamase came to 5.1 µM.

As to `COC1CCN(c2cccc(C(=O)O)c2C(=O)O)CC1`, the outcome in the assay with Pseudomonas aeruginosa [1] and with Pseudomonas aeruginosa [2] was Active. At Metallo beta-lactamase, this compound gave an IC50 of 3.7 µM.

On to `O=C(O)c1cccc(N2CCCCC2)c1C(=O)O`, for which the result with Pseudomonas aeruginosa [1] and in the assay with Pseudomonas aeruginosa [2] was Active. Further, on Metallo beta-lactamase, the IC50 amounted to 10.8 µM.

In turn, `CCCCNc1cccc(C(=O)O)c1C(=O)O` had an IC50 against Metallo beta-lactamase of 13.1 µM.

Broadly, the MIC is the lowest concentration that inhibits growth of the organism. A high value points to a less susceptible organism. On to `C[C@@H](O)[C@H]1C(=O)N2C(C(=O)[O-])=C(SC3Cn4cnc[n+]4C3)[C@H](C)[C@H]12` (stereo not given in full) [BIAPENEM], for which the MIC with Pseudomonas aeruginosa [6] and in the assay on Pseudomonas aeruginosa [7] was 64 µg/mL (≈ 183 µM) each time.

In the case of `O=C(O)c1cccc(N2CCCC(O)C2)c1C(=O)O` (stereo not given), the result in the assay with Pseudomonas aeruginosa [1] and in the assay with Pseudomonas aeruginosa [2] was Active. The compound also gave an IC50 on Metallo beta-lactamase of 2.7 µM.

In the case of `O=C(O)CCCCOc1cccc(C(=O)O)c1C(=O)O`, the outcome with Pseudomonas aeruginosa [2] was Active. On Metallo beta-lactamase, this compound returned an IC50 of 18.8 µM.

As to `O=C(O)c1cccc(OCc2ccccc2)c1C(=O)O`, at Metallo beta-lactamase, it took 7.4 µM to reach half-maximal inhibition (IC50).

As to `O=C(O)c1cccc(N2CCCC2)c1C(=O)O`, the result with Pseudomonas aeruginosa [1] and in the assay with Pseudomonas aeruginosa [2] was Active. At Metallo beta-lactamase, this compound returned an IC50 of 2.8 µM.

For `O=C(O)c1cccc(N2CCCC(CO)C2)c1C(=O)O` (stereo not given), the result with Pseudomonas aeruginosa [1] and with Pseudomonas aeruginosa [2] was Active. The IC50 against Metallo beta-lactamase was found to be 2.1 µM.

For the compound `O=C(O)c1cccc(OCCCc2ccccc2)c1C(=O)O`, in the assay with Pseudomonas aeruginosa [1], the outcome was Active. Besides, in the assay on Pseudomonas aeruginosa [2], the outcome was inactive. This compound also gave an IC50 against Metallo beta-lactamase of 1.7 µM.

At Metallo beta-lactamase, `O=C(O)c1cccc(-c2ccc(O)cc2)c1C(=O)O` had an IC50 of 1.55 µM.

The compound `Nc1cccc(C(=O)O)c1C(=O)O` had an IC50 against Metallo beta-lactamase of 300 µM.
